Test results from ChEMBL document CHEMBL3232904, “Discovery of novel quinoline carboxylic acid series as DGAT1 inhibitors” (Bioorg Med Chem Lett, 2014).

Columns and labels:
[1] = target: T1, Sterol O-acyltransferase 2 (Homo sapiens, UniProt O75908); test: Inhibition of human ACAT2
T1 sequence (O75908 whole entry): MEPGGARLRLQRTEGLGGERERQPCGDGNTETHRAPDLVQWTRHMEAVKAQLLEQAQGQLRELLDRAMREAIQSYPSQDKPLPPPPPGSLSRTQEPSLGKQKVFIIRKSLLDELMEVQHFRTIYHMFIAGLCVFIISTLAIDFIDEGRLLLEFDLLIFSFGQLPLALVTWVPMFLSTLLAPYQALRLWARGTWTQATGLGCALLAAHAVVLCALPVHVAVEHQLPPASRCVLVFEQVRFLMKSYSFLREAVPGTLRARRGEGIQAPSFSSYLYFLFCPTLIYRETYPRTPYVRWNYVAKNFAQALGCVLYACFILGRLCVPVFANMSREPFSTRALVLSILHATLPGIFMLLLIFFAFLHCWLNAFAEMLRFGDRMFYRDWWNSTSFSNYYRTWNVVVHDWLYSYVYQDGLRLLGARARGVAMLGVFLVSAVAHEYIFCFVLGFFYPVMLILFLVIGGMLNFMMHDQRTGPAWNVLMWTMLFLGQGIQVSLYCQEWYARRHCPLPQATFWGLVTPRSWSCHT
How it was run: (§1)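 IC50 values are the average of at least two independent determinations.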

[2] = target: T2, Diacylglycerol O-acyltransferase 1 (Mus musculus, UniProt Q9Z2A7); test: Inhibition of mouse DGAT1; how it was run: as §1
T2 sequence (Q9Z2A7 whole entry): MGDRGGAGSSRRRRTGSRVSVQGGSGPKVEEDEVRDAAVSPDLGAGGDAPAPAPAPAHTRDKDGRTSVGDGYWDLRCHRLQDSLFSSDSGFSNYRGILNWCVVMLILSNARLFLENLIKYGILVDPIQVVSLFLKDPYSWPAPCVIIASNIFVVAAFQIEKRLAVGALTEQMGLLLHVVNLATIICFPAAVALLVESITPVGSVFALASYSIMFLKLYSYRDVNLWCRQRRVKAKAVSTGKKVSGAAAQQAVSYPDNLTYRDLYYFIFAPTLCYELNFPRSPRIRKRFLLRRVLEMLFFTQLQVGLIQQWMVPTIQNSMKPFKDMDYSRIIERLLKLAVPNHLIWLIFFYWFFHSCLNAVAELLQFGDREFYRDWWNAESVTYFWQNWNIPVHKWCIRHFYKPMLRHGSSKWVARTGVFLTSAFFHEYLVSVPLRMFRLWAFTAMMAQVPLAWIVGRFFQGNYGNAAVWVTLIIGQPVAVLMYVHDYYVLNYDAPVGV

Mus musculus [3] = test: Reduction of postprandial plasma triglyceride level in C57BL/6J mouse at 3 mg/kg, po administered 15 mins prior to corn oil bolus challenge measured after 2 hrs relative to vehicle-treated control; assay type: functional; design: scale not given: the % may be the effect or the level left
How it was run: (§2)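 Vehicle is 20% hydroxypropyl-β-cyclodextrin; compound or vehicle is given 15 min before time 0. Mice receive a 0.25 mL corn oil bolus at time 0. Terminal blood is taken by heart puncture at 120 min. Plasma TG is measured by an enzymatic colorimetric kit with absorbance read at 600 nm. Values are the mean ± SEM from eight studies, as % reduction versus vehicle.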

Mus musculus [4] = test: Reduction of postprandial plasma triglyceride level in C57BL/6J mouse at 1 mg/kg, po administered 15 mins prior to corn oil bolus challenge measured after 2 hrs relative to vehicle-treated control; assay type: functional; design: scale not given: the % may be the effect or the level left; how it was run: as §2
Mus musculus [5] = test: Reduction of plasma triglyceride level in C57BL/6J mouse at 3 mg/kg, po administered 15 mins prior to corn oil bolus challenge measured after 12 hrs relative to vehicle-treated control; assay type: functional; design: scale not given: the % may be the effect or the level left
[6] = AUC in rat at 10 mg/kg, po; assay type: ADME, organism-based; design: dose 10 mg/kg, route oral; settings: plasma
[7] = target: T3, PXR (nuclear receptor subfamily 1 group I member 2) (Homo sapiens, UniProt O75469); test: Activation of PXR (unknown origin) at 10 uM; assay type: ADME; settings: read-out: FC
T3 sequence (O75469 whole entry): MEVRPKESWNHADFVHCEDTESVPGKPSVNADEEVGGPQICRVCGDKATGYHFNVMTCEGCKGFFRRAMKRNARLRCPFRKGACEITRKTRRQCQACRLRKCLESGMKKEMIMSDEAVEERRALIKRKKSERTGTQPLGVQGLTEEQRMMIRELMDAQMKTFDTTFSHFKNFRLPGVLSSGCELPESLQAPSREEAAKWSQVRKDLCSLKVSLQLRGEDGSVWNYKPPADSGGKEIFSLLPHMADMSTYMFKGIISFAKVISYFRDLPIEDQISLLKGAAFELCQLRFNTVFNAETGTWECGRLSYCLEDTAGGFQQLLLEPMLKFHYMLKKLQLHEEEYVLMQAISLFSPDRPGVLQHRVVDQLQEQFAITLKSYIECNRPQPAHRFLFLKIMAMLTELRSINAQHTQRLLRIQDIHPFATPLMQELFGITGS

Cytochrome P450 1A1 = target: T4, Cytochrome P450 1A1 (Homo sapiens, UniProt P04798); test: Induction of CYP1A1 (unknown origin); assay type: ADME
T4 sequence (P04798 whole entry): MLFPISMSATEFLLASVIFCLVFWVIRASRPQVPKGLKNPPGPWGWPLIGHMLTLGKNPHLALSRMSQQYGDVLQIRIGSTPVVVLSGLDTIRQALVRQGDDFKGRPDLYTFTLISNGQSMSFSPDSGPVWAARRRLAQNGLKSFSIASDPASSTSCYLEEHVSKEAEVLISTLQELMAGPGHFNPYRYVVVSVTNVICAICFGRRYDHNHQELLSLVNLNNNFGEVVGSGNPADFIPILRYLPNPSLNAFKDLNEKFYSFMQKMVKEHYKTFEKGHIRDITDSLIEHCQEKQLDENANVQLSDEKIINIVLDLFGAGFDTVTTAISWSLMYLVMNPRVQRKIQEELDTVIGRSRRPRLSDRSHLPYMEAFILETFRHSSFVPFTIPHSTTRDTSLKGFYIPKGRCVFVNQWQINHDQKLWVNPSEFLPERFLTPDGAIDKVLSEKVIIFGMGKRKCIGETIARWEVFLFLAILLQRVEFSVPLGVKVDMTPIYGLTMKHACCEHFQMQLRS

SMILES: Cc1cc(C(=O)Nc2ccccc2)c2ccc(-c3ccc([C@H]4CC[C@H](CC(=O)O)CC4)cc3)cc2n1
- IC50 [1]: 1100 nM
- IC50 [2]: 10 nM
- Activity (Mus musculus [3]): -100%
- Activity (Mus musculus [4]): -94%
- Activity (Mus musculus [5]): -79%
- AUC [6]: 79 µM·h
- fold induction at 10 µM [7]: 1.4
- Activity (Cytochrome P450 1A1): Active
